Blank lines part the entries; values can stand above or below the molecule they belong to.
Experiments:
[1] = molecular target: T1, 3-hydroxy-3-methylglutaryl-coenzyme A reductase (Schizosaccharomyces pombe 972h-, UniProt Q10283); assay: Inhibition of Schizosaccharomyces pombe HMG-CoA reductase by spectrophotometry
T1 sequence (Q10283 whole entry): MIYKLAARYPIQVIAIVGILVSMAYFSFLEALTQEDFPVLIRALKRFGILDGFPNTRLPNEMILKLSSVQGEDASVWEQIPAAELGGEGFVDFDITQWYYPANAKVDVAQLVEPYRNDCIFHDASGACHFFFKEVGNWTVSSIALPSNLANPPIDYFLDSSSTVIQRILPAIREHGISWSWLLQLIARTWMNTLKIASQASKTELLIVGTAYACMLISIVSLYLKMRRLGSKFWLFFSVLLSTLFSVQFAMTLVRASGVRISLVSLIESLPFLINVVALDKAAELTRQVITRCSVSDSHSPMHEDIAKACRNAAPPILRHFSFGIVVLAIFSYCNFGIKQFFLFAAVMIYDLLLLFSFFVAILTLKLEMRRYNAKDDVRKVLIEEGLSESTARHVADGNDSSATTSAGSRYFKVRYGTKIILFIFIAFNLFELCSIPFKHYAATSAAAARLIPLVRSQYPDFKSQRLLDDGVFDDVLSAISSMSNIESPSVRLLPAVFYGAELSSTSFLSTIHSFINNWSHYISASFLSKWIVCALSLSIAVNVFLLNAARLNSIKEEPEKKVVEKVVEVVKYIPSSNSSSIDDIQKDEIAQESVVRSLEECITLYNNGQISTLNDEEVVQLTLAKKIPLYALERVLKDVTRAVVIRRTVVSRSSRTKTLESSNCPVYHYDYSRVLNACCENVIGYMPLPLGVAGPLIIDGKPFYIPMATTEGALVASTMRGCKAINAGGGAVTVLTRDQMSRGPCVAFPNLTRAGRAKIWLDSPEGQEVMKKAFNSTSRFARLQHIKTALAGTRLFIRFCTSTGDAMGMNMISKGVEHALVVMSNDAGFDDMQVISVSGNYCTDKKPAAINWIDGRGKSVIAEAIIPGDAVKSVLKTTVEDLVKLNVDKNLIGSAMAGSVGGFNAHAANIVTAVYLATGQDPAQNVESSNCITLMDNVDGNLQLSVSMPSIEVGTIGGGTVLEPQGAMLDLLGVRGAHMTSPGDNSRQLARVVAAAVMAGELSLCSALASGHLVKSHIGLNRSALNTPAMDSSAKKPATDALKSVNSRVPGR
Method in brief: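 Membrane HMGR partially purified from S. pombe 972 h (YPD, 28 °C, 48 h) via centrifugation, Triton X-100 solubilization, 65 °C heat step, ammonium sulfate and calcium phosphate gel. Enzyme activated 37 °C 30 min, pre-incubated with compound (DMSO stocks 1–5 mM) 30 min at 37 °C. Assay: 200 µg enzyme, 0.13 mM HMG-CoA, 50 mM Tris-HCl pH 7.5; started with 0.13 mM NADPH; A340 decrease over 2 min; triplicate; IC50 derived.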

Mus musculus [2] = assay: Hypolipidemic activity in ICR mouse assessed as decrease in Tyloxapol-induced total cholesterol level at 50 mg/kg, ip administered 1 hr before Tyloxapol challenge and 22, 48 hrs after Tyloxapol challenge measured after 22 hrs relative to control; type: functional; design: scale not given: the % may be the effect or the level left; conditions: route oral, in the assay text read “po administered” for “ip administered”
Method in brief: (§1)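 Male ICR mice (24–27 g), groups of six. Hyperlipidemia induced by ip Tyloxapol (Triton WR 1339) 400 mg/kg in water. Drug given at 5 mL/kg 1 h before and 22 and 48 h after injection; vehicle controls. Blood drawn 22 h post-injection by periorbital bleeding. Serum total cholesterol, HDL-C and triglycerides measured on an automatic analyzer; LDL-C by the Friedewald equation. Values are % of the Tyloxapol group, mean ± SE.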

Mus musculus [3] = assay: Hypolipidemic activity in ICR mouse assessed as decrease in Tyloxapol-induced total cholesterol level at 100 mg/kg, ip administered 1 hr before Tyloxapol challenge and 22, 48 hrs after Tyloxapol challenge measured after 22 hrs relative to control; type: functional; design: scale not given: the % may be the effect or the level left; conditions: route oral, in the assay text read “po administered” for “ip administered”; method in brief: as §1
Mus musculus [4] = assay: Hypolipidemic activity in ICR mouse assessed as decrease in Tyloxapol-induced LDL-cholesterol level at 50 mg/kg, ip administered 1 hr before Tyloxapol challenge and 22, 48 hrs after Tyloxapol challenge measured after 22 hrs relative to control; type: functional; design: scale not given: the % may be the effect or the level left; conditions: route oral, in the assay text read “po administered” for “ip administered”; method in brief: as §1
Mus musculus [5] = assay: Hypolipidemic activity in ICR mouse assessed as decrease in Tyloxapol-induced LDL-cholesterol level at 100 mg/kg, ip administered 1 hr before Tyloxapol challenge and 22, 48 hrs after Tyloxapol challenge measured after 22 hrs relative to control; type: functional; design: scale not given: the % may be the effect or the level left; conditions: route oral, in the assay text read “po administered” for “ip administered”; method in brief: as §1
Mus musculus [6] = assay: Hypolipidemic activity in ICR mouse assessed as decrease in Tyloxapol-induced HDL-cholesterol level at 50 mg/kg, ip administered 1 hr before Tyloxapol challenge and 22, 48 hrs after Tyloxapol challenge measured after 22 hrs relative to control; type: functional; design: scale not given: the % may be the effect or the level left; conditions: route oral, in the assay text read “po administered” for “ip administered”; method in brief: as §1
Mus musculus [7] = assay: Hypolipidemic activity in ICR mouse assessed as decrease in Tyloxapol-induced HDL-cholesterol level at 100 mg/kg, ip administered 1 hr before Tyloxapol challenge and 22, 48 hrs after Tyloxapol challenge measured after 22 hrs relative to control; type: functional; design: scale not given: the % may be the effect or the level left; conditions: route intraperitoneal; method in brief: as §1
Mus musculus [8] = assay: Hypolipidemic activity in ICR mouse assessed as decrease in Tyloxapol-induced triglyceride level at 50 mg/kg, ip administered 1 hr before Tyloxapol challenge and 22, 48 hrs after Tyloxapol challenge measured after 22 hrs relative to control; type: functional; design: scale not given: the % may be the effect or the level left; conditions: route intraperitoneal; method in brief: as §1
Mus musculus [9] = assay: Hypolipidemic activity in ICR mouse assessed as decrease in Tyloxapol-induced triglyceride level at 100 mg/kg, ip administered 1 hr before Tyloxapol challenge and 22, 48 hrs after Tyloxapol challenge measured after 22 hrs relative to control; type: functional; design: scale not given: the % may be the effect or the level left; conditions: route intraperitoneal; method in brief: as §1
Mus musculus [10] = assay: Hypolipidemic activity in high cholesterol diet fed ICR mouse assessed as reduction of total cholesterol level at 50 mg/kg, ip after 12 hrs of last cholesterol challenge relative to control; type: functional; design: scale not given: the % may be the effect or the level left; conditions: route intraperitoneal
Method in brief: (§2)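 Male ICR mice (24–27 g), six per group, were fed a high-cholesterol diet ad libitum for 6 days (1.0% cholesterol, 0.5% sodium cholate, 5% butter, 30% sucrose, 10% casein, 53.5% chow). Basal-diet mice served as controls. Dosing was 5 mL/kg and solutions were made fresh. Mice were fasted 12 h before sacrifice and bled periorbitally. Serum TC, HDL-C and TG were read on an analyzer, with LDL-C by Friedewald.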

Mus musculus [11] = assay: Hypolipidemic activity in high cholesterol diet fed ICR mouse assessed as reduction of total cholesterol level at 100 mg/kg/day, ip after 12 hrs of last cholesterol challenge relative to control; type: functional; design: scale not given: the % may be the effect or the level left; conditions: route intraperitoneal; method in brief: as §2
Mus musculus [12] = assay: Hypolipidemic activity in high cholesterol diet fed ICR mouse assessed as reduction of triglyceride level at 50 mg/kg/day, po after 12 hrs of last cholesterol challenge relative to control; design: scale not given: the % may be the effect or the level left
Mus musculus [13] = assay: Hypolipidemic activity in high cholesterol diet fed ICR mouse assessed as reduction of triglyceride level at 100 mg/kg/day, po after 12 hrs of last cholesterol challenge relative to control; design: scale not given: the % may be the effect or the level left
Mus musculus [14] = assay: Hypolipidemic activity in high cholesterol diet fed ICR mouse assessed as reduction of LDL cholesterol level at 50 mg/kg/day, po after 12 hrs of last cholesterol challenge relative to control; design: scale not given: the % may be the effect or the level left
Mus musculus [15] = assay: Hypolipidemic activity in high cholesterol diet fed ICR mouse assessed as reduction of HDL cholesterol level at 50 mg/kg/day, po after 12 hrs of last cholesterol challenge relative to control; design: scale not given: the % may be the effect or the level left
Mus musculus [16] = assay: Hypolipidemic activity in high cholesterol diet fed ICR mouse assessed as reduction of LDL cholesterol level at 100 mg/kg/day, po after 12 hrs of last cholesterol challenge relative to control; design: scale not given: the % may be the effect or the level left
Mus musculus [17] = assay: Hypolipidemic activity in high cholesterol diet fed ICR mouse assessed as reduction of HDL cholesterol level at 100 mg/kg/day, po after 12 hrs of last cholesterol challenge relative to control; design: scale not given: the % may be the effect or the level left

IC50 ([1]; read-out: IC50): 84.6 µM
Structure (SMILES): CCCCCc1cc(OC)c(OC)cc1OC

IC50 ([1]; read-out: IC50): 144 µM
Structure (SMILES): C=CCc1cc(OC)c(OCC(=O)O)cc1[N+](=O)[O-]

IC50 ([1]; read-out: IC50): 239 µM
Structure (SMILES): C=CCc1ccc(OCCNC(=O)c2cccc(Cl)c2)c(OC)c1

IC50 ([1]; read-out: IC50): 167 µM
Structure (SMILES): C/C=C/c1cc(OC)c(OC)cc1N

Structure (SMILES): CCCc1ccc(OCC(=O)O)c(OC)c1
Activity (Mus musculus [2]): -21.28%
Activity (Mus musculus [3]): -22.59%
Activity (Mus musculus [4]): -32.56%
Activity (Mus musculus [5]): -39.12%
Activity (Mus musculus [6]): -18.23%
Activity (Mus musculus [7]): -15.32%
Activity (Mus musculus [8]): -32.46%
Activity (Mus musculus [9]): -29.89%
Activity (Mus musculus [10]): -32.83%
Activity (Mus musculus [11]): -25.66%
Activity (Mus musculus [12]): -38.38%
Activity (Mus musculus [13]): -27.55%
Activity (Mus musculus [14]): -33.54%
Activity (Mus musculus [15]): -15.66%
Activity (Mus musculus [16]): -44.51%
Activity (Mus musculus [17]): -19.33%

Structure (SMILES): CCCc1cc(OC)c(OCC(=O)OC)cc1[N+](=O)[O-]
Activity (Mus musculus [2]): -68.64%
Activity (Mus musculus [3]): -60.1%
Activity (Mus musculus [4]): -45.69%
Activity (Mus musculus [5]): -33.33%
Activity (Mus musculus [6]): -23.15%
Activity (Mus musculus [7]): -25.81%
Activity (Mus musculus [8]): -11.99%
Activity (Mus musculus [9]): -19.91%
Activity (Mus musculus [10]): -48.64%
Activity (Mus musculus [11]): -39.51%
Activity (Mus musculus [12]): -41.98%
Activity (Mus musculus [13]): -28.78%
Activity (Mus musculus [14]): -21.13%
Activity (Mus musculus [15]): -11.36%
Activity (Mus musculus [16]): -16.76%
Activity (Mus musculus [17]): -11.43%

IC50 ([1]; read-out: IC50): 135 µM
Structure (SMILES): CCCc1cc(OC)c(OCC(=O)O)cc1[N+](=O)[O-]
Activity (Mus musculus [2]): -51.59%
Activity (Mus musculus [3]): -59.67%
Activity (Mus musculus [4]): -40.34%
Activity (Mus musculus [5]): -44.61%
Activity (Mus musculus [6]): -21.86%
Activity (Mus musculus [7]): -20.86%
Activity (Mus musculus [8]): -10.09%
Activity (Mus musculus [9]): -25.11%
Activity (Mus musculus [10]): -47.12%
Activity (Mus musculus [11]): -50.22%
Activity (Mus musculus [12]): -49.21%
Activity (Mus musculus [13]): -47.72%
Activity (Mus musculus [14]): -41.1%
Activity (Mus musculus [15]): -79.36%
Activity (Mus musculus [16]): -28.88%
Activity (Mus musculus [17]): -55.62%

IC50 [1]: Not Active
Structure (SMILES): CCOC(=O)COc1cccc(C(C)=O)c1

IC50 ([1]; read-out: IC50): 71.4 µM
Structure (SMILES): C/C=C/c1cc(OC)c(OC)cc1Cl

IC50 ([1]; read-out: IC50): 153 µM
Structure (SMILES): CCC(O)c1cc(OC)c(OC)cc1N (centres undefined)

IC50 ([1]; read-out: IC50): 73.4 µM
Structure (SMILES): C=CCc1ccc(OCC(=O)O)c(OC)c1

IC50 ([1]; read-out: IC50): 95.2 µM
Structure (SMILES): CCC(C)(C)C(=O)O[C@H]1C[C@@H](C)C=C2C=C[C@H](C)[C@H](CC[C@@H]3C[C@@H](O)CC(=O)O3)[C@H]21 [SIMVASTATIN]

Structure (SMILES): C/C=C/c1cc(OC)c(OC)cc1OC [TRANS-ASARONE]
IC50 ([1]; read-out: IC50): 2490 µM
